Data on nine molecules can be found in ChEMBL document CHEMBL2321850, “Fragment-based discovery of 8-hydroxyquinoline inhibitors of the HIV-1 integrase-lens epithelium-derived growth factor/p75 (IN-LEDGF/p75) interaction” (J Med Chem, 2013).

Data set [1] has as its system Human immunodeficiency virus. Description: Antiviral activity against HIV infected human MT4 cells assessed as decrease of virus-induced cytopathic effect after 72 hrs by MTT assay. In kind it is functional, organism-based. Particulars: Human immunodeficiency virus 1, MT4, 72 h. The method, boiled down: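 MT-4 cells infected with 100 to 300 CCID50 of HIV (CCID50 from virus-stock titration on MT-4) in presence of fivefold serial compound dilutions; protection from viral cytopathic effect read by MTT; EC50 = concentration giving 50% protection. CC50 in MT-4 cells measured in parallel.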
A general note: Damage to the host cells serves as the signal in cytopathic effect assays.

The subject of a further data set is LNCaP. Briefly: Cytotoxicity against human LNCAP cells assessed as inhibition of cell proliferation after 72 hrs by MTT assay. In kind it is cell-based. A general note: Tetrazolium dyes change colour on reduction, which living cells bring about.
Another data set relates to MT4. Description: Cytotoxicity against human MT4 cells assessed as cell viability after 72 hrs by MTT assay. Particulars: mt4, 72 h. It is filed as cell-based. The method, boiled down: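 MT-4 cells exposed to fivefold serial dilutions of compound run in parallel with the antiviral MTT cytopathic-effect assay; CC50 taken as the concentration killing 50% of MT-4 cells.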

A short description of data set [2]: Cytotoxicity against human LNCAP cells assessed as growth inhibition at 10 uM after 72 hrs by MTT assay. It is filed as cell-based. Particulars: read-out: Activity.
The subject of data set [3] is Human immunodeficiency virus 1. Description: Inhibition of HIV-1 FLAG-6x-His-tagged integrase interaction to FLAG-tagged LEDGF/p75 at 10 uM preincubated for 30 mins prior to LEDGF/p75 addition measured after 60 mins by quenching assay.
For data set [4], the target named is T1, Human immunodeficiency virus type 1 integrase (Human immunodeficiency virus 1, UniProt Q7ZJM1). Description: Inhibition of HIV-1 integrase 3'-processing activity.
Data set [5] deals with T1, Human immunodeficiency virus type 1 integrase. Description: Inhibition of HIV-1 integrase strand transfer activity.
The nature of data set [6]: Inhibition of HIV-1 His6-tagged integrase interaction to FLAG-tagged LEDGF/p75 preincubated for 30 mins prior to LEDGF/p75 addition measured after 60 mins by alphascreen assay. The arrangement: species or system Human immunodeficiency virus 1. In short, it runs like this:
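His6-tagged IN (300 nM final) preincubated with compound (20 µM final) 30 min at 4 °C, then FLAG-LEDGF/p75 (300 nM final) added for 60 min at 4 °C; Ni-chelate donor and anti-FLAG acceptor beads (20 µg/mL each) added, 1 h at 30 °C, light-protected; acceptor-bead emission read.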
(In general: In Alpha technology, singlet oxygen from a donor bead excites a nearby acceptor bead.)

Data set [7] is described as follows: Selectivity index, ratio of CC50 for human MT4 cells to EC50 for HIV infected human MT4 cells. It is filed as toxicity, cell-based. Particulars: MT4 cells (CC50) and HIV-infected MT4 cells (EC50). In short, it runs like this: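 MT-4 cells infected with 100 to 300 CCID50 of HIV in the presence of fivefold serial compound dilutions. Protection against virus-induced cytopathic effect was read by MTT to give EC50. CC50 came from parallel MTT viability testing of uninfected MT-4 cells. Selectivity index was calculated as CC50/EC50.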

T1 sequence (Q7ZJM1 whole entry): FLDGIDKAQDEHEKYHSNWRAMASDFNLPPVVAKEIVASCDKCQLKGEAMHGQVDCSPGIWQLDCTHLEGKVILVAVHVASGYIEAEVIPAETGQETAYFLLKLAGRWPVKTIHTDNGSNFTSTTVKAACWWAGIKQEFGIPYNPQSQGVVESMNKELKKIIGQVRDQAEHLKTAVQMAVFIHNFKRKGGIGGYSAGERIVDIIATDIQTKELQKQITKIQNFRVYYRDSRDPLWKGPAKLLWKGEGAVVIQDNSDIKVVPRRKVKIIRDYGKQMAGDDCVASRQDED

As a reminder, the EC50 is the concentration needed to bring the measured effect to its halfway point. As a reminder, the CC50 is the concentration giving 50% cytotoxicity. The term IC50 denotes the midpoint of a concentration-inhibition curve. A low value points to higher potency. `O=C(CC(Sc1cccc2cccnc12)c1ccc(OC(F)F)cc1)c1ccco1` (configuration not stated): the EC50 in data set [1] was greater than 2 µM. Moreover, the 50% cytotoxic concentration (CC50) with LNCaP was 0.8 µM; in the data set with MT4, 2 µM. Further, the inhibition at 72 h, 10 µM in data set [2] was 73%. The molecule further registered an inhibition in [3] of less than 50%. The IC50 in [4] was greater than 20 µM; in [5], greater than 20 µM; in data set [6], 3 µM.

As for `Cc1ccccc1NCc1ccc(O)c2ncccc12`, in data set [1], the EC50 was greater than 9 µM. Moreover, the half-maximal cytotoxic concentration (CC50) with LNCaP was greater than 10 µM; in the data set with MT4, 9 µM. In [2], the inhibition at 72 h, 10 µM worked out at 0%. The same molecule gave an inhibition in data set [3] of less than 50%. Further, the IC50 is greater than 20 µM in [4], greater than 20 µM in [5] and 1.4 µM in data set [6].

As to `Cc1ccc(S(=O)(=O)NC(=O)Oc2cccc3cccnc23)cc1`, the EC50 in [1] was greater than 2 µM. Further, the figures for the 50% cytotoxic concentration (CC50) in the data set with LNCaP and in the data set on MT4 were greater than 10 µM and 2 µM, respectively. The inhibition at 72 h, 10 µM in data set [2] is 13%. The same molecule yielded an inhibition in [3] of less than 50%. The IC50 was greater than 20 µM in data set [4], greater than 20 µM in data set [5] and 1.7 µM in [6].

Consider `Cc1ccc(NCc2ccc(O)c3ncccc23)cc1C`, for which the concentration giving a half-maximal response (EC50) in data set [1] is 17.9 µM. Also, the figures for the CC50 in the data set on LNCaP and in the data set with MT4 were greater than 10 µM and 33.5 µM, respectively. For the same molecule, the selectivity ratio in data set [7] worked out at 2. This molecule also showed an inhibition in data set [3] of less than 50%. Further, the IC50 is greater than 20 µM in data set [4], greater than 20 µM in [5] and 4.6 µM in data set [6].

Consider `Cc1ccc(NCc2ccc(O)c3ncccc23)cc1`, for which the EC50 in [1] is 15.4 µM. Further, the results for the CC50 in the data set with LNCaP and in the data set on MT4 were greater than 10 µM and 36.5 µM, respectively. Besides, in data set [7], the selectivity ratio came out at 2. This molecule also displayed an inhibition in [3] of less than 50%. Also, the results for the concentration for half-maximal inhibition (IC50) in data set [4], in [5] and in [6] were greater than 20 µM, greater than 20 µM and 3.3 µM, respectively.

Consider `O=C(CC(Sc1cccc2cccnc12)c1ccc(F)cc1)c1cccs1` (configuration not stated), for which the cytotoxic concentration (CC50) in the data set with LNCaP is greater than 10 µM. The inhibition at 72 h, 10 µM in data set [2] turned out to be 21%. This molecule also yielded an inhibition in data set [3] of less than 50%. Moreover, the concentration for half-maximal inhibition (IC50) in data set [4] is greater than 20 µM; in [5] it was greater than 20 µM; in data set [6] it was 3 µM.

As for `CCC(=O)NC(c1ccc(OC)cc1)c1cc([N+](=O)[O-])c2cccnc2c1O` (configuration not stated), in data set [1], the concentration giving a half-maximal response (EC50) is greater than 10 µM. Besides, the CC50 with LNCaP was greater than 10 µM; in the data set on MT4 it was 10 µM. The molecule also gave an inhibition in data set [3] of less than 50%. In addition, the concentration for half-maximal inhibition (IC50) was greater than 20 µM in [4], greater than 20 µM in [5] and 2.6 µM in data set [6].

In the case of `CCOc1ccc(NCc2ccc(O)c3ncccc23)cc1`, the EC50 in data set [1] is greater than 11 µM. For the same molecule, the values for the cytotoxic concentration (CC50) in the data set with LNCaP and in the data set on MT4 were greater than 10 µM and 11 µM, respectively. The inhibition in [3] is less than 50%. Moreover, the half-maximal inhibitory concentration (IC50) in data set [4] is greater than 20 µM; in data set [5], greater than 20 µM; in data set [6], 4 µM.

As to `Oc1ccc(CN2CCN(Cc3ccccc3)CC2)c2cccnc12`, in [1], the EC50 is greater than 11 µM. In addition, the CC50 was greater than 10 µM in the data set on LNCaP and 11 µM with MT4. In addition, the inhibition in data set [3] was less than 50%. For the same molecule, the IC50 in data set [4] was greater than 20 µM; in data set [5], greater than 20 µM; in data set [6], 2.2 µM.
